{"source": "ChEMBL document CHEMBL4813970", "about": "“Design, synthesis and evaluation of novel dimethylamino chalcone-O-alkylamines derivatives as potential multifunctional agents against Alzheimer's disease” (Eur J Med Chem, 2021)", "key": {"[1]": {"test_system": "PC-12", "assay": "Cytotoxicity against rat PC12 cells assessed as cell viability by MTT assay relative to control", "assay_type": "functional"}, "[2]": {"test_system": "Mus musculus", "assay": "Antialzheimer activity in scopolamine-induced po dosed KM mouse model of memory impairment assessed as increase in latency time treated for 7 days followed by training trial at 1 hr post dose and subsequent scopolamine challenge at 30 mins post training trial and measured post last dose by step-down passive avoidance test", "assay_type": "functional, organism-based", "conditions": "dose 2.3-20.4 mg/kg, time 7.0 day", "in_short": "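Mice orally dosed at 2.3, 6.8 and 20.4 mg/kg, with donepezil 5.0 mg/kg p.o. as positive control, 1 h before training trial. Scopolamine 3 mg/kg i.p. given 30 min later. Training trial uses a 0.5 mA, 2 s foot shock on stepping down from the block. Step-down latency is measured as the test trial 24 h after training. n = 10 per group.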"}, "[3]": {"target": "T1, Acetylcholinesterase (Rattus norvegicus, UniProt P37136)", "T1 sequence (P37136 whole entry)": "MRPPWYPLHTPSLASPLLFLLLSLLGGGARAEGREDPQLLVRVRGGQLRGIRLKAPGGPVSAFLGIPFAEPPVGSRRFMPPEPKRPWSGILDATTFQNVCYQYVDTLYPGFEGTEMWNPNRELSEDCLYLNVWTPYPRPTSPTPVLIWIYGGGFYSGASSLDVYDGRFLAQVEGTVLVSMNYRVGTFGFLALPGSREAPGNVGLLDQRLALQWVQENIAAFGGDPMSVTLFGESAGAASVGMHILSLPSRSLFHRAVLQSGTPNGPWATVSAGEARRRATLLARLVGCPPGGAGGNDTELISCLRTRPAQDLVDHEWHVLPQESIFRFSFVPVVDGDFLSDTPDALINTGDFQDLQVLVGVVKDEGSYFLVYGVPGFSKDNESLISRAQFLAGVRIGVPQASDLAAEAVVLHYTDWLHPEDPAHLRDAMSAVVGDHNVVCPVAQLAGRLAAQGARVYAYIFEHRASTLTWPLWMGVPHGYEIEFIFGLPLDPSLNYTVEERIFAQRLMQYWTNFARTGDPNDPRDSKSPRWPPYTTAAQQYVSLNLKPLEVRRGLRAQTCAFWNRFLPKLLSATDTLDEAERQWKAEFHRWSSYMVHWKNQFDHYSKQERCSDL", "assay": "Inhibition of rat cortex homogenate acetylcholinesterase by Ellman's method"}, "[4]": {"assay": "Permeability of the compound by PAMPA", "assay_type": "ADME", "conditions": "read-out: permeability", "in_short": "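PAMPA-BBB. Assay validated against 11 commercial drugs with reported permeability values.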"}, "[5]": {"assay": "Metal chelating activity assessed as compound Zn2+ complex formation by UV-Visible spectrophotometry", "in_short": "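UV-vis spectra recorded from 200 to 600 nm on a multimode reader. Metals tested as CuCl2, FeSO4, ZnCl2 and AlCl3.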"}}, "note": "The source made the active and inactive calls. The rule behind the calls is not given here.", "data": [{"smiles": "CCN(CCCCOc1ccc(C(=O)/C=C/c2ccc(N(C)C)cc2)c(O)c1)Cc1ccccc1N(C)C", "values": [{"measurement": "Activity", "setting": "[1]", "value": ">50", "unit": "µM"}, {"measurement": "Activity", "setting": "[2]", "value": "Dose-Dependent Effect"}, {"measurement": "IC50", "setting": "[3]", "value": 130, "unit": "nM"}, {"measurement": "Papp", "setting": "[4]", "value": 13.4, "unit": "×10⁻⁶ cm/s"}, {"measurement": "Activity", "setting": "[5]", "value": "inactive"}]}]}
